# SKKanGAS inh = S. pyogenes SKKanGAS growth inhibitors in kanamycin, primary screen, streptokinase expression inhibitor project, SKKanGAS strain, BacTiter-Glo luminescence. 6 h. inhibition, % at 7.5 µM. 300,000 compounds, 1.3% hits;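 active = mean replicate score, as percent of positive control median, at least 50; inconclusive = mean below 50 but one replicate at or above 50; inactive = mean and every replicate below 50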;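 note: strain carries kanamycin resistance gene driven by streptokinase promoter and grows in 40 µg/ml kanamycin; loss of luminescence reflects streptokinase promoter inhibition or plain growth inhibition; 0% = median of DMSO wells and 100% = positive control at its reference dose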
# Beta cell apopt = inhibitors of cytokine-induced beta cell apoptosis, primary screen, luminescence. 300,000 compounds, 0.8% hits. protection from apoptosis, % (concentration not given with the values). INS-1E cytokine-induced death, ATP luminescence, 48 h; percent of positive-control rescue, neutral wells zero. AID 435005, 2010;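 active = Every replicate reaches about 75%, or at least half do and their mean reaches it too, limit read from the data; inconclusive = At least half of replicates reach the limit but their mean does not; inactive = Under half of replicates reach the limit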;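 note: 0% = cytokine-treated negative control wells and 100% = positive control rescue; higher means more ATP so stronger rescue from cytokine killing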
# Mdm2-MdmX inh = inhibitors of human Mdm2-MdmX association, primary screen, cell-based, luminescence, split luciferase, SaOS-2, uHTS | SaOS-2 split-luciferase Mdm2/MdmX complementation | inhibition, % at 8 µM | 330,000 compounds, 3% hits;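 active = inhibition of at least 50% at 8 µM in the primary screen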
# T cruzi repl = inhibitors of intracellular T. cruzi growth, primary screen, luminescence, NIH3T3 host cells; T. cruzi beta-gal in NIH3T3, 90 h; inhibition, % (test concentration not listed); 300,000 compounds, 1.4% hits;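 active = mean inhibition across valid replicates above about 55%, limit read from the data; inconclusive = mean below that limit but half or more replicates reach it; inactive = mean below it, under half of replicates reach it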;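 note: signal also drops with host cell toxicity which is not excluded here; 0% = plate median of DMSO wells and 100% = zero luminescence signal; higher percent means less beta-gal luminescence so fewer parasites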
#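 System: NIH/3T3 fibroblasts plus reporter T. cruzi. Medium: DMEM plus 2% FBS. Probe or stimulus: 5000 reporter trypomastigotes per well. Compound: single 50 nL compound addition per well in DMSO. Incubation: co-culture of at least 90 h after 3 h attachment. Detection: GalScreen β-gal luminescence, detergent lysis, 60 min. Evaluation: parasite load inhibition, %.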
# L major viab = Leishmania major promastigote growth inhibition, primary screen; 200,000 compounds, 9% hits; Leishmania major promastigotes, resazurin fluorescence viability; inhibition, % at 10 µM; in the data active = inhibition above about 50%;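 note: promastigotes grown with compound for 44 hours at 28 °C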
# CSC inhib = cancer stem cell viability inhibitors, primary screen, luminescence; cancer stem cell-like cells viability; inhibition, % at 7.5 µM; 300,000 compounds, 1.1% hits; AID 2717, 2010; in the data active = inhibition above about 75%; inconclusive = no clear call, values can overlap the other calls; tested in HMLE shEcad cells
# L major 1uM = Leishmania major promastigote growth inhibition, confirmation, 1 µM repeat of primary hits. shares compounds with L major viab. L. major promastigote growth, resazurin fluorescence, 48 h. 1,100 compounds, 13% hits. AID 1258, 2008. inhibition, % at 1 µM;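 active = inhibition above about 50% in both repeat tests, limit read from the data; inconclusive = one repeat under the set limit, the other over it; inactive = both repeats under the set limit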
# Numbers without * were called inactive; ? = inconclusive; . = not tested or not shown. A selection: hits, their analogues and other compounds. The true share with any hit is near 9.4%.
SMILES,SKKanGAS inh,Beta cell apopt,Mdm2-MdmX inh,T cruzi repl,L major viab,CSC inhib,L major 1uM
CC1(CCc2ccccc2)NC(=S)N(c2ccccc2)N1 (stereo not given),1,-6,.,7,70*,70,-11
Cc1cc2nc(SCCOC(=O)Nc3ccccc3)nc(C)c2cc1C,-7,2,40,10,66*,18,-14
CCOC(=O)N/N=C\c1ccc([N+](=O)[O-])s1,-4,.,28,25,39,2,.
CCOP(=O)(c1ccccc1)c1nc(-c2ccccc2C)oc1NCc1ccccc1 (stereo not given),22,-6,21,11,.,33,.
Cc1occc1C(=O)NNC(=O)C1CCCCC1,-2,-1,4,-9,72*,-9,-15
OC1(c2ccc(F)cc2)CCN(Cc2ccccc2)C1 (stereo not given),-3,0,5,44,88*,5,4
CC(=O)Nc1cccc(Oc2cc(C#N)c(C#N)cc2N2CCCCCC2)c1,27,1,34,36,61*,-7,0
Cc1c(Nc2c3ccccc3nc3ccccc23)c(=O)n(-c2ccccc2)n1C,2,-7,-32,12,.,-2,.
COc1cccc(/C=N/Nc2cc(Cl)nc(C)n2)c1O,-1,11,-14,-3,-1,2,.
CCCCn1c(N)c(N(CCOC)C(=O)c2cc(CC)c(C)s2)c(=O)[nH]c1=O,5,-5,13,2,.,-16,.
CC12CCCCN1CCCc1c2[nH]c2ccccc12 (stereo not given),-1,-2,-12,-10,64*,1,-2
CC(C)Cn1nc(NC(=O)C2CCCO2)c2cc3ccccc3nc21 (stereo not given),-4,0,10,-36,63*,3,-17
COc1ccc(C(=O)COC(=O)Cc2n[nH]c(=O)c3ccccc23)c(OC)c1,-6,1,9,-7,.,-5,.
COc1ccc(CN(C(=O)c2cnccn2)C(C(=O)Nc2ccc(F)cc2)c2ccccc2)cc1 (stereo not given),.,-4,14,.,62*,-12,-1
Cc1cc(C)c(OCC(=O)OCC(=O)NCc2cccs2)c(C)c1,-1,2,18,-6,.,-19,.
COCCCNCCCCOc1ccc(Br)cc1Cl,-1,-3,20,41,98*,-3,76*
O=C(CCC1CCCN(C(=O)C2(c3ccccc3)CC2)C1)N1CCN(c2ccccn2)CC1 (stereo not given),-2,1,20,20,7,-11,.
CC1(C(=O)OCC(=O)NNC(=O)COc2ccc(Cl)cc2)CC1(Cl)Cl (stereo not given),0,-2,24,-5,.,-10,.
CC1Cc2ccccc2N1C(=O)CSc1nnc(Cc2ccccc2)n1CCc1ccccc1 (stereo not given),13,.,.,33,51*,.,4
Cc1ccc(-n2nnnc2SCC(=O)c2c(N)n(C3CC3)c(=O)[nH]c2=O)c(C)c1,.,2,10,.,.,.,.
CCOc1ccc(C(=O)Nc2c3c(nn2-c2cccc(Cl)c2)CS(=O)C3)cc1 (stereo not given),-2,1,-2,9,100*,0,11
c1ccc(Sc2cccc3ccccc23)c(CNC2=NCCN2)c1,4,13,28,33,99*,6,-11
CC(C)(C)OC(=O)NCCCC[C@H](NC(=O)c1nc[nH]c1C(=O)N[C@@H](CCCCNC(=O)OC(C)(C)C)C(=O)OC(C)(C)C)C(=O)OC(C)(C)C,17,25,21,43,.,7,.
COC(=O)CN1C(c2cccc(Cl)c2)=Nc2ccc(Cl)cc2C1c1ccccc1 (stereo not given),19,3,.,44,60*,12,29
O=C(OCCN=C1NS(=O)(=O)c2ccccc21)c1ccccc1F,-9,-7,-8,-13,.,-12,.
CCS(=O)(=O)N1Cc2ccccc2CC1C(=O)Nc1ncc(C)s1 (stereo not given),-4,-2,17,-8,-1,-2,.
CCc1nnc(NC(=O)C(NC(=O)c2ccccc2Cl)C(C)C)s1 (stereo not given),-1,-6,-15,-2,6,-6,.

# Screening data (PubChem)
